Screening data: PubChem, The Scripps Research Institute Molecular Screening Center
UHRF1 binding: UHRF1 methyl-DNA binding inhibition. AID 687016. UHRF1 binding to methylated oligo, TR-FRET. inhibition, % at 4.4 µM. actives 0.75% (n = 370,000); in the data active = inhibition above about 21%;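 note: UHRF1 SRA domain binding a hemimethylated CpG hairpin DNA probe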
MBD2 DNA inh: blocks human MBD2 binding to methylated DNA; actives 0.31% (n = 370,000); inhibition, % at 4.4 µM; TR-FRET, MBD2 binding to methylated oligonucleotide; in the data active = inhibition above about 13%
Target sequence (Q9UBB5 whole entry, looked up): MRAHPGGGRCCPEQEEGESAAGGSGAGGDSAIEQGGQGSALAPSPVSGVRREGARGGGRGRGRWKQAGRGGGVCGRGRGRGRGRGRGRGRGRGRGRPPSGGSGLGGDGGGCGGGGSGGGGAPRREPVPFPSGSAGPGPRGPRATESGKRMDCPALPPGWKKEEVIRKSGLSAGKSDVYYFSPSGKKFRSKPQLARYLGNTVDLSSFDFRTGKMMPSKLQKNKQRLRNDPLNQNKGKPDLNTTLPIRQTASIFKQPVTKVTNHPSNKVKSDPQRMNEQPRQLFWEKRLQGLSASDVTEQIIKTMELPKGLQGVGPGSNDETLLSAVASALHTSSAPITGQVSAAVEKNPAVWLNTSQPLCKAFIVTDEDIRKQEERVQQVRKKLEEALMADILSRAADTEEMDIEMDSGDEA
PRMT1 FP inh: PRMT1 (human) inhibition, primary screen | Q99873 | actives 1.3% (n = 370,000) | inhibition, % at 2.79 µM | recombinant PRMT1, activity-based probe fluorescence polarization | AID 652257;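 active = inhibition above about 21% made by adding two undisclosed values, limit read from the data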
Target sequence (Q99873 whole entry, looked up): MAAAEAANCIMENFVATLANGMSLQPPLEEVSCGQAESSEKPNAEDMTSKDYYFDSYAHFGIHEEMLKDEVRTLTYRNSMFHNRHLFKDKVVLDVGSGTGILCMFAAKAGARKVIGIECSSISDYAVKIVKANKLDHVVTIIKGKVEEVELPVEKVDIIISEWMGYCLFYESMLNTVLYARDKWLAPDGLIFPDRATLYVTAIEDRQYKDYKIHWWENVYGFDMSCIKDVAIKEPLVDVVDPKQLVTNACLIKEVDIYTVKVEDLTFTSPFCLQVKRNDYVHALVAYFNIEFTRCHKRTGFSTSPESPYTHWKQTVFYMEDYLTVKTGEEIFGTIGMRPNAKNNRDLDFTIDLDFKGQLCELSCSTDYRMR
ABHD5-PLIN5 inh: inhibitors of human ABHD5-perilipin-5 interaction; Q00G26+Q8WTS1; Split G. princeps luciferase complementation, luminescence, 4 h; inhibition, % at 4 µM; actives 0.78% (n = 360,000); AID 602281;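 active = inhibition above the mean inhibition across every tested compound plus 3 SD, cut at about 22% in these data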
LEDGF integ inh: blocks HIV-1 LEDGF/p75-dependent DNA integration | TR-FRET IN-LEDGF/p75 DNA integration, Eu/Cy5 | inhibition, % at 3.7 µM | actives 0.64% (n = 370,000) | AID 743269;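 active = inhibition above the screen-wide mean plus 3 SD, cut at about 13% in these data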;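 note: signal is the Cy5 over europium emission ratio at 671 and 618 nm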
RBBP9 inh: blocks human serine hydrolase RBBP9 | recombinant RBBP9, FP-Rh probe fluorescence polarization | inhibition, % at 7.94 µM | actives 0.2% (n = 220,000) | AID 1515;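 active = inhibition above the campaign mean of all tested compounds plus 3 SD, cut at about 14% in these data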
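Test system: recombinant human RBBP9. Quantity: 2.5 µM RBBP9 dispensing solution, before mixing. Detection: FP readout at 525/598 nm. Reagent: Serine-hydrolase probe FP-Rh, 375 nM pre-mixing. Measure: % inhibition. Control set: DMSO-treated enzyme wells and wells lacking RBBP9. Buffer or medium: Tris-NaCl-Pluronic buffer, pH 8.0. Times: preincubation 30 min plus labeling 45 min at 25 °C.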
IN multimer up: HIV-1 integrase multimerization activation, counter-screen; TR-FRET HIV-1 integrase multimerization, biochemical; activation, % at 7.7 µM; shares compounds with LEDGF integ inh; actives 17% (n = 2,000); in the data active = activation above about 8.9%
TR-FRET interf: counter-screen for LEDGF/p75 integration inhibitors: TR-FRET optical interference. shares compounds with LEDGF integ inh. inhibition, % at 7.7 µM. TR-FRET optical interference counterscreen, HIV-1 IN multimerization. 2,000 tested, under 10 active. AID 1053135;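 active = inhibition above the mean over all tested compounds plus 3 SD, which no compound reached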
LEDGF integ conf: LEDGF/p75-dependent HIV-1 integration inhibition, confirmation | inhibition, % at 3.7 µM | AID 1053136 | actives 36% (n = 2,000) | TR-FRET LEDGF/p75-dependent HIV-1 integration, biochemical | shares compounds with LEDGF integ inh; in the data active = inhibition above about 14%
Of the large screens only hits and unclear results are named; the others gave an inactive call (follow-up assays come after a bar, where shown). A selection: hits, their analogues and other compounds. The true share with any hit is near 3.1%.

CC(=O)Oc1ccccc1N(C(C)=O)S(=O)(=O)c1ccc2ccccc2c1	none
Cc1ccc(S(=O)(=O)NN=C2CC3CCC2(C)C3(C)C)cc1 (stereo not drawn)	LEDGF integ inh 17.1 (no result: RBBP9 inh) | IN multimer up inactive | TR-FRET interf inactive | LEDGF integ conf inactive
COc1c(-c2ccc(O)c(O)c2)oc2cc(O)cc(O)c2c1=O	LEDGF integ inh 16 (no result: RBBP9 inh) | IN multimer up 9.3 | TR-FRET interf inactive | LEDGF integ conf 72
COc1ccc(S[C@]2(C(=O)N3CCN(C(C)=O)CC3)CC(=O)N[C@@H]2c2ccc(OC)cc2)cc1	none (no result: ABHD5-PLIN5 inh, RBBP9 inh)
Cc1ccc(-c2nc(NCc3ccc(F)cc3)n(S(C)(=O)=O)n2)cc1	LEDGF integ inh 14 | IN multimer up inactive | TR-FRET interf inactive | LEDGF integ conf inactive
COC(=O)[C@]12C[C@H](CC(=O)NCCCCc3ccccc3)C(=O)N(Cc3cccc4ccccc34)C1=C[C@H](C1CCCC1)O[C@@H]2C	none (no result: ABHD5-PLIN5 inh, RBBP9 inh)
Cc1ccc(CNC(=O)/C=C/c2cccs2)cc1	LEDGF integ inh 25.2 | IN multimer up inactive | TR-FRET interf inactive | LEDGF integ conf inactive
Cc1ccc(S(=O)(=O)N2[C@H](CC(=O)c3cccc4ccccc34)OC[C@@H]2C)cc1	LEDGF integ inh 14 (no result: RBBP9 inh) | IN multimer up inactive | TR-FRET interf inactive | LEDGF integ conf inactive
COC(=O)c1cc(C#N)c(N2CCOCC2)nc1C	none
COc1ccc(Nc2ncc(C(=O)N3CCN(c4ccc(F)cc4)CC3)c3ccccc23)cc1	LEDGF integ inh 14 | IN multimer up inactive | TR-FRET interf inactive | LEDGF integ conf inactive
O=C1NCCN1CCN1CCC(c2cn(-c3ccc(F)cc3)c3ccc(Cl)cc23)CC1	none (no result: ABHD5-PLIN5 inh, RBBP9 inh)
CCOc1ccc(S(=O)(=O)N(CC(=O)NCc2cccnc2)c2ccc(C)cc2)cc1	none (no result: RBBP9 inh)
COc1ccc(/C=N/Nc2nnc(C)n2N)cc1OC(C)=O	LEDGF integ inh 32 (no result: RBBP9 inh) | IN multimer up inactive | TR-FRET interf inactive | LEDGF integ conf inactive
c1ccc(-c2cc(-c3nnc4sc(Cc5cccs5)nn34)[nH]n2)cc1	none (no result: ABHD5-PLIN5 inh, RBBP9 inh)
O=C(/C=C/c1ccccc1)Nc1scc(-c2ccccc2)c1C(=O)O	LEDGF integ inh 16 | IN multimer up inactive | TR-FRET interf inactive | LEDGF integ conf inactive
CC(C)(C)OC(=O)C[C@H]1C/C=C\C[C@@H](CC(=O)NCCO)C(=O)NC[C@@H](c2ccccc2)OC1=O	LEDGF integ inh 76 (no result: RBBP9 inh) | IN multimer up inactive | TR-FRET interf inactive | LEDGF integ conf inactive
CC(=O)N1CCN(c2ccc(NCc3cccs3)cc2)CC1	LEDGF integ inh 21.6 | IN multimer up inactive | TR-FRET interf inactive | LEDGF integ conf inactive
CN1CCN(C(c2ccc(Br)cc2)c2cc(Cl)c3cccnc3c2O)CC1 (stereo not drawn)	LEDGF integ inh 40.3 (no result: RBBP9 inh) | IN multimer up inactive | TR-FRET interf inactive | LEDGF integ conf inactive
CC[C@@]1(O)C(=O)OCc2c1cc1n(c2=O)Cc2cc3c(N)cccc3nc2-1	LEDGF integ inh 23 (no result: RBBP9 inh) | IN multimer up 14 | TR-FRET interf inactive | LEDGF integ conf inactive
C=CCn1c(N)c(C(=O)NCCC2=CCCCC2)sc1=S	LEDGF integ inh 19 | IN multimer up inactive | TR-FRET interf inactive | LEDGF integ conf inactive
COc1ccc(/C=N/Nc2nnc(C)n2N)cc1OC	LEDGF integ inh 48 | IN multimer up inactive | TR-FRET interf inactive | LEDGF integ conf inactive
Cn1c(NC(=O)c2ccccc2)nc(Cc2ccccc2)c1Cc1ccccc1	LEDGF integ inh 25 (no result: ABHD5-PLIN5 inh, RBBP9 inh) | IN multimer up inactive | TR-FRET interf inactive | LEDGF integ conf 27
Nn1c(SCC(=O)N2CCOCC2)nnc1-c1cc(-c2ccc(F)cc2)n[nH]1	none (no result: ABHD5-PLIN5 inh, RBBP9 inh)
COc1ccc(N2C(=O)CC(c3ccccc3)CC2=O)cc1	none (no result: RBBP9 inh)
COc1cc(N)c2ncccc2c1SC	LEDGF integ inh 16 (no result: RBBP9 inh) | IN multimer up inactive | TR-FRET interf inactive | LEDGF integ conf 14
CCc1cccc(NC(=O)CCCCCC2NC(=O)NC2C)c1 (stereo not drawn)	LEDGF integ inh 77 | IN multimer up inactive | TR-FRET interf inactive | LEDGF integ conf 92
CC(C)[C@@H]1Cc2[nH]n(C)c(=O)c2[C@H](c2ccc(F)cc2)O1	LEDGF integ inh 87.2 (no result: RBBP9 inh) | IN multimer up inactive | TR-FRET interf inactive | LEDGF integ conf inactive
CCOc1cc(CNCCN2CCOCC2)ccc1OCc1ccccc1Cl	none
Cn1c(N)c(S(=O)(=O)N2CCN(c3ccccc3)CC2)c(=O)n(C)c1=O	LEDGF integ inh 15 | IN multimer up inactive | TR-FRET interf inactive | LEDGF integ conf inactive
O=C(NC(Cc1ccccc1)C(=O)O)/C(=C\c1ccco1)NC(=O)c1ccccc1Br (stereo not drawn)	PRMT1 FP inh 23.7, LEDGF integ inh 16.5 | IN multimer up inactive | TR-FRET interf inactive | LEDGF integ conf inactive
COC(=O)[C@]12C[C@H](CC(=O)N3CCSCC3)C(=O)N(CCC3=CCCCC3)C1=C[C@H](C(C)(C)C)O[C@@H]2C	none (no result: ABHD5-PLIN5 inh, RBBP9 inh)
CCCCOc1ccc(C(=O)n2ccc3ccc(-c4ccc5ccn(Cc6ccccc6)c5c4)cc32)cc1	none (no result: ABHD5-PLIN5 inh, RBBP9 inh)
O=S(=O)(Nc1ccc(O)c2ncccc12)c1ccccc1F	LEDGF integ inh 28.6 (no result: RBBP9 inh) | IN multimer up inactive | TR-FRET interf inactive | LEDGF integ conf 43.8
CCCCn1c(N)c(N(CC(C)C)C(=O)c2cnccn2)c(=O)[nH]c1=O	none (no result: RBBP9 inh)
COc1ccc(C(CNC(=O)c2ccc(S(=O)(=O)Nc3ccc(F)cc3)cc2)N(C)C)cc1 (stereo not drawn)	none (no result: RBBP9 inh)
O=C(O)c1nn(-c2cccc(Cl)c2)c(=O)cc1O	LEDGF integ inh 17.2 | IN multimer up inactive | TR-FRET interf inactive | LEDGF integ conf inactive
OCCN1CN(c2ccccc2)C(=S)N(c2ccccc2)C1	none (no result: ABHD5-PLIN5 inh, RBBP9 inh)
CCOc1cc(/C=C2/C(=O)N(c3ccccc3)N=C2C)ccc1OC(=O)c1ccco1	LEDGF integ inh 25 | IN multimer up inactive | TR-FRET interf inactive | LEDGF integ conf inactive
COC(=O)c1ccc2c(=O)n(CCCCCC(=O)NCc3ccc4c(c3)OCO4)c(=O)[nH]c2c1	none
COc1cc2c(c(OC)c1)C(=O)O[C@H](C)C[C@@H]1O[C@H]1CCCCC(=O)C2	none (no result: ABHD5-PLIN5 inh, RBBP9 inh)
Cc1c(-c2cccc(Cl)c2)nc2ccccc2c1C(=O)NC1CC1	LEDGF integ inh 21.0 (no result: RBBP9 inh) | IN multimer up inactive | TR-FRET interf inactive | LEDGF integ conf inactive
CC(C)CCOP(=O)(c1ccc(N(C)C)cc1)C(O)c1ccccc1F (stereo not drawn)	LEDGF integ inh 21 | IN multimer up inactive | TR-FRET interf inactive | LEDGF integ conf inactive
O=C(Cn1cnc2c(nnn2-c2ccccc2)c1=O)NCc1ccc(F)cc1	UHRF1 binding 32, LEDGF integ inh 15 | IN multimer up inactive | TR-FRET interf inactive | LEDGF integ conf inactive
COC(=O)[C@]1(CNC(=O)C(C)(C)C)CC(=O)N(C)[C@@H]1c1ccccc1	none (no result: ABHD5-PLIN5 inh, RBBP9 inh)
O=C(O)c1ccc(Cn2cc(/C=C\[N+](=O)[O-])c3ccccc32)o1	none (no result: RBBP9 inh)
